According to ChEMBL document CHEMBL1139875, “Discovery of 4-aminobutyric acid derivatives possessing anticonvulsant and antinociceptive activities: a hybrid pharmacophore approach” (2007):
Calls of active or inactive are those of the source. No cut-off for these calls is given here.

Experiments:
Rattus norvegicus [1] = test: Effect on spontaneous pain in Sprague-Dawley rat SNL model assessed as duration of paw withdrawal at 100 mg/kg, ip after 2.5 hrs; type: functional; conditions: route intraperitoneal
Procedure, shortened: (§1)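 Rats underwent left L5 spinal nerve ligation (Kim and Chung) under i.p. pentobarbital (65 mg/kg). Spontaneous pain is recorded for 5 min after 10 min acclimatization, as cumulative duration the ipsilateral paw is lifted, excluding locomotor lifts. Dosing is 100 mg/kg i.p. in 30% v/v PEG 400/water, with testing at 0.5–2.5 h. Four rats, mean ± SEM versus predrug, one-way ANOVA with Bonferroni.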

Rattus norvegicus [2] = test: Anti-cold allodynia effect in Sprague-Dawley rat SNL model assessed as duration of paw withdrawal 100 mg/kg, ip after 2 hrs; type: functional; conditions: route intraperitoneal
Procedure, shortened: (§2)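 Left L5 spinal nerve ligation under pentobarbital (65 mg/kg i.p.). Allodynic rats dosed i.p. 100 mg/kg, vehicle 30% v/v PEG 400 in water. Acetone (100-200 µL) misted onto midplantar affected paw after 10 min acclimatization; paw withdrawal duration, mean of three samples at least 3 min apart; n = 4 rats.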

Rattus norvegicus [3] = test: Effect on spontaneous pain in Sprague-Dawley rat SNL model assessed as duration of paw withdrawal at 100 mg/kg, ip after 2 hrs; type: functional; conditions: route intraperitoneal; procedure, shortened: as §1
Rattus norvegicus [4] = test: Effect on spontaneous pain in Sprague-Dawley rat SNL model assessed as duration of paw withdrawal at 100 mg/kg, ip after 0.5 hr; type: functional; conditions: route intraperitoneal; procedure, shortened: as §1
Rattus norvegicus [5] = test: Anti-cold allodynia effect in Sprague-Dawley rat CCI model assessed as duration of paw withdrawal at 100 mg/kg, ip after 0.5 hr; type: functional; conditions: route intraperitoneal
Procedure, shortened: (§3)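 CCI by sciatic nerve ligation under pentobarbital (65 mg/kg i.p.). Rats tested at baseline and 9 days post-surgery; those with allodynia dosed i.p. 100 mg/kg, vehicle 30% v/v PEG 400 in water. Acetone (100-200 µL) misted on midplantar affected paw; withdrawal duration recorded, three samples averaged, at least 3 min apart; n = 4.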

Rattus norvegicus [6] = test: Anti-dynamic allodynia effect in Sprague-Dawley rat SNL model assessed as latency to paw withdrawal 100 mg/kg, ip after 0.5 hr; type: functional; conditions: route intraperitoneal
Procedure, shortened: (§4)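 Left L5 spinal nerve ligation rats, tested preoperatively and 9 days postoperatively, then given 100 mg/kg i.p. (vehicle 30% v/v PEG 400 in water). After 10 min acclimatization, plantar surface of affected paw stroked mildly with a cotton-bud; paw lift response recorded. n = 4; retested 0.5-2.5 h post-dose.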

Rattus norvegicus [7] = test: Anti-cold allodynia effect in Sprague-Dawley rat SNL model assessed as duration of paw withdrawal 100 mg/kg, ip after 2.5 hrs; type: functional; conditions: route intraperitoneal; procedure, shortened: as §2
Rattus norvegicus [8] = test: Antihyperalgesic effects in Sprague-Dawley rat SNL model assessed as duration of paw withdrawal at 100 mg/kg, ip after 2 hrs, ip; type: functional; conditions: route intraperitoneal
Procedure, shortened: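 L5 SNL rats (n = 4), dosed 100 mg/kg i.p. (vehicle 30% v/v PEG 400 in water). Pin-prick to midplantar ipsilateral left hindpaw; withdrawal duration, mean of three responses; ≥2 s defined abnormal. Mean ± SEM; one-way ANOVA with Bonferroni versus predrug.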

Rattus norvegicus [9] = test: Anti-cold allodynia effect in Sprague-Dawley rat CCI model assessed as duration of paw withdrawal 100 mg/kg, ip after 2 hr; type: functional; conditions: route intraperitoneal; procedure, shortened: as §3
Rattus norvegicus [10] = test: Anti-cold allodynia effect in Sprague-Dawley rat CCI model assessed as duration of paw withdrawal 100 mg/kg, ip after 2.5 hr; type: functional; conditions: route intraperitoneal; procedure, shortened: as §3
Rattus norvegicus [11] = test: Anti-cold allodynia effect in Sprague-Dawley rat CCI model assessed as duration of paw withdrawal 100 mg/kg, ip after 1 hr; type: functional; conditions: route intraperitoneal; procedure, shortened: as §3
Rattus norvegicus [12] = test: Anti-dynamic allodynia effect in Sprague-Dawley rat SNL model assessed as latency to paw withdrawal 100 mg/kg, ip after 2 hrs; type: functional; conditions: route intraperitoneal; procedure, shortened: as §4
Rattus norvegicus [13] = test: Anti-cold allodynia effect in Sprague-Dawley rat SNL model assessed as duration of paw withdrawal 100 mg/kg, ip after 1 hrs; type: functional; conditions: route intraperitoneal; procedure, shortened: as §2
Rattus norvegicus [14] = test: Anti-dynamic allodynia effect in Sprague-Dawley rat SNL model assessed as latency to paw withdrawal 100 mg/kg, ip after 1 hr; type: functional; conditions: route intraperitoneal; procedure, shortened: as §4
Rattus norvegicus [15] = test: Anti-cold allodynia effect in Sprague-Dawley rat SNL model assessed as duration of paw withdrawal 100 mg/kg, ip after 0.5 hr; type: functional; conditions: route intraperitoneal; procedure, shortened: as §2
Rattus norvegicus [16] = test: Effect on spontaneous pain in Sprague-Dawley rat SNL model assessed as duration of paw withdrawal at 100 mg/kg, ip after 1 hr; type: functional; conditions: route intraperitoneal; procedure, shortened: as §1
Mus musculus [17] = test: Anticonvulsant activity in Swiss Albino mouse at 300 mg/kg, ip after 4 hrs by scSTY test; type: functional, organism-based; parameters: dose 300 mg/kg
Procedure, shortened: (§5)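 Mice (Swiss, 20-25 g) given i.p. doses of 30, 100 and 300 mg/kg under ADD program protocols, three per group, examined at 0.5 and 4 h in MES, scPTZ, scSTY or scPIC seizure tests. Value is the minimum dose protecting half or more of the mice.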

Mus musculus [18] = test: Anticonvulsant activity in Swiss Albino mouse at 300 mg/kg, ip after 4 hrs by MES test; type: functional, organism-based; parameters: dose 300 mg/kg; procedure, shortened: as §5
Mus musculus [19] = test: Analgesic activity in Swiss Albino mouse assessed as inhibition of acetic acid-induced writhing responses at 100 mg/kg, ip; type: functional; conditions: route intraperitoneal
Procedure, shortened: (§6)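 Mice in groups of six dosed i.p. at 100 mg/kg, controls receiving 30% v/v PEG 400 in water. Writhing induced by i.p. 0.1 mL of 3% v/v acetic acid 1 h after drug. Writhes (abdominal stretch with at least one hind limb extended) counted over 30 min; % inhibition calculated. Mean ± SEM, Student's t test.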

Mus musculus [20] = test: Anticonvulsant activity in Swiss Albino mouse at 30 mg/kg, ip after 0.5 hr by scPIC test; type: functional, organism-based; parameters: dose 30 mg/kg; procedure, shortened: as §5
Mus musculus [21] = test: Neurotoxicity in Swiss Albino mouse at 300 mg/kg, ip after 0.5 hr by rotarod test; type: functional, organism-based; parameters: dose 300 mg/kg
Procedure, shortened: (§7)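 Swiss mice (20-25 g) are trained on an accelerating rotorod (10 rpm, 3.2 cm rod), then injected i.p. at 30, 100 or 300 mg/kg, with three per group. Neurotoxicity means failure to keep equilibrium for at least 1 min in each of three trials, checked at 0.5 and 4 h. The value reported is the minimum dose affecting half or more of the mice.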

Mus musculus [22] = test: Anticonvulsant activity in Swiss Albino mouse at 300 mg/kg, ip after 0.5 hr by scPTZ test; type: functional, organism-based; parameters: dose 300 mg/kg; procedure, shortened: as §5
Mus musculus [23] = test: Anticonvulsant activity in Swiss Albino mouse at 300 mg/kg, ip after 0.5 hr by scSTY test; type: functional, organism-based; parameters: dose 300 mg/kg; procedure, shortened: as §5
Mus musculus [24] = test: Anticonvulsant activity in Swiss Albino mouse at 300 mg/kg, ip after 0.5 hr by MES test; type: functional, organism-based; parameters: dose 300 mg/kg; procedure, shortened: as §5
Mus musculus [25] = test: Analgesic activity in Swiss Albino mouse assessed as number of acetic acid-induced writhing per 30 min after 100 mg/kg, ip; type: functional; conditions: route intraperitoneal; procedure, shortened: as §6
Mus musculus [26] = test: Anticonvulsant activity in Swiss Albino mouse at 300 mg/kg, ip after 0.5 hr by scPIC test; type: functional, organism-based; parameters: dose 300 mg/kg; procedure, shortened: as §5
Mus musculus [27] = test: Neurotoxicity in Swiss Albino mouse at 100 mg/kg, ip after 0.5 hr by rotarod test; type: functional, organism-based; parameters: dose 100 mg/kg; procedure, shortened: as §7
Mus musculus [28] = test: Anticonvulsant activity in Swiss Albino mouse at 30 mg/kg, ip after 4 hrs by scSTY test; type: functional, organism-based; parameters: dose 30 mg/kg; procedure, shortened: as §5
Mus musculus [29] = test: Anticonvulsant activity in Swiss Albino mouse at 30 mg/kg, ip after 4 hrs by scPIC test; type: functional, organism-based; parameters: dose 30 mg/kg; procedure, shortened: as §5
Mus musculus [30] = test: Anticonvulsant activity in Swiss Albino mouse at 30 mg/kg, ip after 0.5 hr by scSTY test; type: functional, organism-based; parameters: dose 30 mg/kg; procedure, shortened: as §5

Row | Compound | Activity (Rattus norvegicus [1]) [s] | Activity (Rattus norvegicus [2]) [s] | Activity (Rattus norvegicus [3]) [s] | Activity (Rattus norvegicus [4]) [s] | Activity (Rattus norvegicus [5]) [s] | Activity (Rattus norvegicus [6]) [s] | Activity (Rattus norvegicus [7]) [s] | Activity (Rattus norvegicus [8]) [s] | Activity (Rattus norvegicus [9]) [s] | Activity (Rattus norvegicus [10]) [s] | Activity (Rattus norvegicus [11]) [s] | Activity (Rattus norvegicus [12]) [s] | Activity (Rattus norvegicus [13]) [s] | Activity (Rattus norvegicus [14]) [s] | Activity (Rattus norvegicus [15]) [s] | Activity (Rattus norvegicus [16]) [s] | Activity (Mus musculus [18]) | inhibition in vivo at 100 mg/kg (Mus musculus [19]) [%] | Activity (Mus musculus [22]) | Activity (Mus musculus [24]) | also measured
1 | NC(=O)N1c2ccccc2C=Cc2ccccc21 [CARBAMAZEPINE] | 94.9 | 19.4 | 85.4 | 14.6 | 12.8 | 14.7 | 20.6 | 5.5 | 27.8 | 21.8 | 10.6 | 1.9 | 11.8 | 13.4 | 13.5 | 7.9 |  |  |  |  | 
2 | CN(C)c1ccc(/C=N/NC(=O)NCCCC(=O)O)cc1 | 43 |  | 29.2 | 12.4 | 28.1 | 10.7 |  | 4.4 | 17.9 | 18.1 | 19.7 | 2.9 |  | 8.8 |  | 21.2 | inactive | 93 | inactive | inactive | Activity (Mus musculus [17]): inactive; Activity (Mus musculus [20]): Active; Activity (Mus musculus [21]): inactive; Activity (Mus musculus [23]): inactive; Activity (Mus musculus [25]): 13
3 | NCC1(CC(=O)O)CCCCC1 [GABAPENTIN] | 10.1 | 7.6 | 9.1 | 29.7 | 26.8 | 1.5 | 6.9 | 9.9 | 7.5 | 7.2 | 10 | 6.6 | 9 | 4.6 | 16.7 | 12.9 |  |  |  |  | 
4 | O=C(O)CCCNC(=O)N/N=C1\C(=O)Nc2ccccc21 | 9.8 | 17.1 | 0.7 | 1.2 |  |  | 41.2 | 19.7 |  |  |  |  | 16.3 |  | 11 | 0.9 | Active | 74 | Active | Active | Activity (Mus musculus [26]): Active; Activity (Mus musculus [17]): inactive; Activity (Mus musculus [27]): Active; Activity (Mus musculus [23]): inactive; Activity (Mus musculus [25]): 47.3
5 | Nc1nnc(-c2cccc(Cl)c2Cl)c(N)n1 [LAMOTRIGINE] | 24.4 | 17.3 | 22.9 | 15.6 | 53.7 | 1.9 | 18.4 | 6.4 | 29.9 | 23.7 | 33.6 | 0.7 | 9.2 | 1.6 | 19.2 | 13.3 |  |  |  |  | 
6 | O=C(O)CCCNC(=O)N/N=C/c1ccccc1O |  | 25.4 |  |  | 31.3 | 11.2 | 28.5 |  | 13.7 | 12.2 | 15.8 | 11.8 | 27.3 | 14.3 | 22.2 |  | inactive | 89 | inactive | inactive | Activity (Mus musculus [28]): Active; Activity (Mus musculus [20]): Active; Activity (Mus musculus [21]): inactive; Activity (Mus musculus [29]): Active; Activity (Mus musculus [30]): Active; Activity (Mus musculus [25]): 19
